From PMC5197073 (Theranostics, 2017)

Key:
[1] = Intratumoral drug concentration and distribution by MALDI-MSI in C26 tumors; format: in vivo, mouse; details: for intratumoral drug distribution (MALDI-MSI): C26 tumors, 100 mg/kg p.o. for two weeks
[2] = system: C38 tumors; experiment: Microvessel areas; format: in vivo, mouse; details: C38 model, 100 mg/kg p.o. for two weeks; P<0.03
[3] = system: C38 mouse colorectal carcinoma; experiment: In vivo growth inhibition of s.c. C38 tumors; details: C57Bl/6 mice, 100 mg/kg p.o. 5 times a week for two weeks; vs vehicle; P=0.0048
Outline: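 C38 fragments, kept by serial s.c. passage, cut into 5×5×5 mm cubes and implanted into the backs of anaesthetised 8-week-old female C57Bl/6 mice. Dosing started on day 13, once daily by feeding tube, 5 days/week. Vehicle was 2% carboxymethylcellulose with 2 mg/mL methyl-4-hydroxybenzoate, also given to controls. Calipers were used three times weekly, with volume = length × width² × π/6.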

[4] = system: desmin; experiment: Pericyte desmin expression in C26 tumors; format: in vivo, mouse; details: C26 model, 100 mg/kg p.o. for two weeks; sunitinib P=0.0135, motesanib P<0.05
[5] = Intratumoral drug concentration and distribution by MALDI-MSI in C38 tumors; format: in vivo, mouse; details: 100 mg/kg p.o. for two weeks
[6] = system: C26 tumors; experiment: Intratumoral hypoxia; format: in vivo, mouse; details: C26 model, 100 mg/kg p.o. for two weeks; P=0.0152
[7] = system: PDGFRβ; details: ref [18]; cited from earlier work
[8] = system: C38 mouse colorectal carcinoma; details: C57Bl/6 mice; previously published study; ref [38]; cited from earlier work

Structure (SMILES) | intratumoral drug distribution (MALDI-MSI) [1] | intratumoral drug distribution (MALDI-MSI) [5] | intratumoral drug concentration vs untreated controls ([5]; P=0.0006) | intratumoral vatalanib concentration ([5]; C57Bl/6 mice, P=0.0025 vs C26) [µmol/mL] | intratumoral microvessel areas (antivascular/antiangiogenic effect) [2] | C38 tumor growth inhibition [3] | pericyte desmin expression [4] | rank of intratumoral concentration among the five RTKIs ([1]; mouse, in vivo, po, 100 mg/kg) | intratumoral hypoxia [6] | IC50 value against PDGFRβ, rank among the tested RTKIs [7] | C38 tumor burdens [8]
CC1(C)CNc2cc(NC(=O)c3cccnc3NCc3ccncc3)ccc21 [motesanib] | inhomogeneous | trace-level | – | – | no significant | no significant tumor growth inhibitory | significantly decreased | – | – | – | –
CCN(CC)CCNC(=O)c1c(C)[nH]c(/C=C2\C(=O)Nc3ccc(F)cc32)c1C [sunitinib] | homogeneously distributed | well-distributed | – | – | significant | significant antitumor | suppressed | highest values | significantly increased | lowest IC50 value | –

Further lines, with some results ahead:

intratumoral drug distribution (MALDI-MSI) [1] | intratumoral drug distribution (MALDI-MSI) [5] | intratumoral drug concentration vs untreated controls ([5]; P=0.0006) | intratumoral vatalanib concentration ([5]; C57Bl/6 mice, P=0.0025 vs C26) [µmol/mL] | Structure (SMILES) | intratumoral microvessel areas (antivascular/antiangiogenic effect) [2] | C38 tumor growth inhibition [3] | pericyte desmin expression [4] | rank of intratumoral concentration among the five RTKIs ([1]; mouse, in vivo, po, 100 mg/kg) | intratumoral hypoxia [6] | IC50 value against PDGFRβ, rank among the tested RTKIs [7] | C38 tumor burdens [8]
Only traces | trace-level | – | – | CNC(=O)c1cc(Oc2ccc(NC(=O)Nc3ccc(Cl)c(C(F)(F)F)c3)cc2)ccn1 [sorafenib] | no significant | no significant tumor growth inhibitory | – | – | – | – | –
Only traces | well-distributed | significantly higher | 0.116 | Clc1ccc(Nc2nnc(Cc3ccncc3)c3ccccc23)cc1 [vatalanib] | significant decrease | robust and significant growth-inhibitory effect | – | – | – | – | significantly decreased
inhomogeneous | trace-level | – | – | Cc1ccc(Nc2nccc(N(C)c3ccc4c(C)n(C)nc4c3)n2)cc1S(N)(=O)=O [pazopanib] | no significant | no significant tumor growth inhibitory | – | – | – | – | –
